In data set [1] the test system is Trypanosoma brucei. In words: Antitrypanosomal activity against suramin sensitive Trypanosoma brucei Squib427 trypomastigotes assessed as reduction in parasitic cell viability measured after 72 hrs by resazurin dye based fluorimetric analysis. The data set is classed as functional, organism-based. Conditions: Squib427, 72 h. The method in brief: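 Suramin-sensitive Squib-427 trypomastigotes cultured in HMI-9 with 10% heat-inactivated FCS at 37 °C, 5% CO2. About 1.5 × 10^4 parasites per well, five concentrations (64, 16, 4, 1, 0.25 μM), DMSO ≤0.5%, 72 h at 37 °C. Resazurin added, fluorescence read 24 h later (ex 550/em 590 nm) as % viability reduction vs control. Suramin reference; duplicate experiments, mean ± S.E.M.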
In general terms: The colour change of resazurin is a common sign of viable cells or microbes.

A short description of data set [2]: Cytotoxicity against human MRC5 SV2 cells assessed as reduction in cell viability measured after 72 hrs by resazurin dye based fluorimetric analysis.
The target of data set [3] is T1, Class 1 phosphodiesterase PDEB1 (Trypanosoma brucei, UniProt Q8WQX9).
T1 sequence (Q8WQX9 whole entry): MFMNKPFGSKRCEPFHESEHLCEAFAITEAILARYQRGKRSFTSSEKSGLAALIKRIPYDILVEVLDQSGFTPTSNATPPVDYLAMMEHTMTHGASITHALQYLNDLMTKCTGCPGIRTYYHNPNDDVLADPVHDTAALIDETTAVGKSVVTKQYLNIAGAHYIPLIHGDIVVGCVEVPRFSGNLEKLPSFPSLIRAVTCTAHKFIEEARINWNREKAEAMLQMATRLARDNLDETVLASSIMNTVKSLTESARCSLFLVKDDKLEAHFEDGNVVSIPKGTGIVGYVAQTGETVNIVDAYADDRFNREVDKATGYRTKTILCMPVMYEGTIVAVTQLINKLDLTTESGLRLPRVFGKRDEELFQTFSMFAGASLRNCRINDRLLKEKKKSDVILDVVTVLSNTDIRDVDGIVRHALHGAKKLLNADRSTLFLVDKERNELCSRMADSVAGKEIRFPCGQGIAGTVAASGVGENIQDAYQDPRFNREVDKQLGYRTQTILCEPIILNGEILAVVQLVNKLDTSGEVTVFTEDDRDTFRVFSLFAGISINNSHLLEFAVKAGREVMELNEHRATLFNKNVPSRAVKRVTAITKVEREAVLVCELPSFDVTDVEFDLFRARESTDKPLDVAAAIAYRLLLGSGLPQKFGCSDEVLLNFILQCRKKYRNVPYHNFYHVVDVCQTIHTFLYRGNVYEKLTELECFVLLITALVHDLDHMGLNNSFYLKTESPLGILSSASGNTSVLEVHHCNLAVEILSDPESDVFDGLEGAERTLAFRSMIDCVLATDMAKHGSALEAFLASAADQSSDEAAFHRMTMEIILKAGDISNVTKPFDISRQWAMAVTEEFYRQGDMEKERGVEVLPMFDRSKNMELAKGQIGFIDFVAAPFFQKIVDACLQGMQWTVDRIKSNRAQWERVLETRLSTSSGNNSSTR
In words: Inhibition of Trypanosoma brucei PDEB1 catalytic domain (565 to 918 residues) expressed in Escherichia coli BL21 incubated for 20 mins using cAMP as substrate by PDELight HTS cAMP phosphodiesterase Kit based luminometry.

Data set [4] in a line: Cytotoxicity against human MRC5 SV2 cells assessed as reduction in cell viability at 64 uM measured after 72 hrs by resazurin dye based fluorimetric analysis.
Data set [5] addresses 3',5'-cyclic-AMP phosphodiesterase 4B (Homo sapiens, UniProt Q07343). In words: Inhibition of human PDE4B catalytic domain incubated for 20 mins using cAMP as substrate by PDELight HTS cAMP phosphodiesterase Kit based luminometry.
Data set [6] concerns Trypanosoma brucei. In words: Antitrypanosomal activity against bloodstream of Trypanosoma brucei trypanosomes assessed as increase in intracellular cAMP level at 3.2 uM measured per 5x10^6 cells after 4 hrs by direct cAMP enzyme immunoassay kit based ELISA (reference value: 6.66 pmol). The data set is classed as functional. A general note: cAMP levels reflect the balance of adenylyl cyclase and phosphodiesterase activity.

Data set [7] concerns Trypanosoma brucei. In words: Antitrypanosomal activity against bloodstream of Trypanosoma brucei trypanosomes assessed as increase in intracellular cAMP level at 8 uM measured per 5x10^6 cells after 4 hrs by direct cAMP enzyme immunoassay kit based ELISA (reference value: 6.66 pmol). Type of data set: functional.

Chain of 3',5'-cyclic-AMP phosphodiesterase 4B (Q07343 whole entry, the tested form may be a part): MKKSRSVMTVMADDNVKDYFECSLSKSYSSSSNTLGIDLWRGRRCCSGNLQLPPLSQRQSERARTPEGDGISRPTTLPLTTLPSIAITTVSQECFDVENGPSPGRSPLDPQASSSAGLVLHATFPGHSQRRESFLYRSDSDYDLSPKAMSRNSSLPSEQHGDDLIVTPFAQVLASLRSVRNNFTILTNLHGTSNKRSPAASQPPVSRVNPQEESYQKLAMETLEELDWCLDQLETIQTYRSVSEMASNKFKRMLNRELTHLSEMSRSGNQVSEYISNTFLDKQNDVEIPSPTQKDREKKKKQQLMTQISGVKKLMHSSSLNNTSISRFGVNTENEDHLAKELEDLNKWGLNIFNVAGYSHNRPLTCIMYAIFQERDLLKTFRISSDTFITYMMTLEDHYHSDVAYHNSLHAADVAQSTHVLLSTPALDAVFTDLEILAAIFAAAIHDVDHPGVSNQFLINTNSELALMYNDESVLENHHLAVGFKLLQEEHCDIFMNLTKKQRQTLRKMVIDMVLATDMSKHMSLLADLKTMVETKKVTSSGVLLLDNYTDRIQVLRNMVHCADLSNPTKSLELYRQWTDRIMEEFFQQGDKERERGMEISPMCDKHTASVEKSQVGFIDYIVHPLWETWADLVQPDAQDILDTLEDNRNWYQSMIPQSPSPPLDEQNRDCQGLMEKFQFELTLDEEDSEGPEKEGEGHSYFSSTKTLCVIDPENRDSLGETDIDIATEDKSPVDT

For the compound `COc1ccc(C2=NN(C(C)C)C(=O)[C@@H]3CC=CC[C@H]23)cc1-c1ccc(C(=O)NCC(N)=O)cc1`, the IC50 in the data set with Trypanosoma brucei [1] (read-out: pIC50 (converted)) is 6310 nM. Besides, the cytotoxic concentration (CC50) (as a rule, the concentration that lowers cell viability or growth by half) at 72 h in data set [2] is 31600 nM.
For `COc1ccc(C2=NN(C3CCCCCC3)C(=O)[C@@H]3CC=CC[C@H]23)cc1-c1ccc(C(=O)NCC(N)=O)cc1` the same measures were 5010 nM and 39800 nM.
Turning to `COc1ccc(C2=NN(C3CCCCCC3)C(=O)[C@@H]3CC=CC[C@H]23)cc1-c1ccc2c(c1)CNC2=O`, the Ki (as a rule, a dissociation constant, usually derived from enzyme kinetics or from competition with a known ligand) in data set [3] is 1580 nM.
In data set [3], `COc1ccc(C2=NN(C(C)C)C(=O)[C@@H]3CC=CC[C@H]23)cc1N1CC(C(N)=O)C1` had a Ki greater than 10000 nM.
Still for that read-out and setting: the figure for `COc1ccc(C2=NN(C3CCCCCC3)C(=O)[C@@H]3CC=CC[C@H]23)cc1-c1ccc(C(=O)NCC(N)=O)c(F)c1` is 794 nM.
Same read-out and setting: the figure for `COCCN1Cc2cc(-c3cc(C4=NN(C5CCCCCC5)C(=O)[C@@H]5CC=CC[C@H]45)ccc3OC)ccc2C1=O` (relative stereo) is 1260 nM; for `COc1ccc(C2=NN(C3CCCCCC3)C(=O)[C@@H]3CC=CC[C@H]23)cc1C#Cc1cnco1` (relative stereo) it is greater than 10000 nM; for `C#Cc1cc(C2=NN(C3CCCCCC3)C(=O)[C@@H]3CC=CC[C@H]23)ccc1OC` (relative stereo) it is 3980 nM.
Same read-out and setting: under `CCCCNC(=O)c1ccc(-c2cc(C3=NN(C(C)C)C(=O)[C@@H]4CC=CC[C@H]34)ccc2OC)s1` (relative stereo) stands greater than 10000 nM; under `COc1ccc(C2=NN(C(C)C)C(=O)[C@@H]3CC=CC[C@H]23)cc1-c1ccc(C(=O)NCc2ccco2)s1` (relative stereo), greater than 10000 nM.
Turning to `COc1ccc(C2=NN(C3CCCCCC3)C(=O)[C@@H]3CC=CC[C@H]23)cc1C#CC(=O)NCc1ccco1` (relative stereo), the Activity entry in data set [4] is “Non-Toxic”. For the same compound, the Ki is 501 nM in data set [3] and 398 nM in data set [5]. In addition, the IC50 is 600 nM in the data set with Trypanosoma brucei [1] (read-out: IC50) and 631 nM in the data set on Trypanosoma brucei [1] (read-out: pIC50 (converted)). Also, in data set [2], the CC50 at 72 h was 50100 nM.
Turning to `COc1ccc(C2=NN(C3CCCCCC3)C(=O)[C@@H]3CC=CC[C@H]23)cc1C#CC(N)=O` (relative stereo), in the data set with Trypanosoma brucei [1] (read-out: pIC50 (converted)), the IC50 is 1000 nM. The CC50 at 72 h in data set [2] was 10000 nM. The Activity in the data set on Trypanosoma brucei [6] was found to be 19.8 pmol; in the data set on Trypanosoma brucei [7], 311 pmol.
In data set [3], `COc1ccc(C2=NN(C3CCCCCC3)C(=O)[C@@H]3CC=CC[C@H]23)cc1C#CC(=O)N1CCOCC1` (relative stereo) showed an inhibitory constant (Ki) of 1000 nM.
For the compound `COc1ccc(C2=NN(C3CCCCCC3)C(=O)[C@@H]3CC=CC[C@H]23)cc1-c1ccc(C(=O)NCC(N)=O)cc1C` (relative stereo), the inhibition constant Ki in data set [3] was greater than 10000 nM.
`COc1ccc(C2=NN(C3CCCCCC3)C(=O)[C@@H]3CC=CC[C@H]23)cc1C#CC(=O)NCC(N)=O` (relative stereo) showed a Ki in data set [3] of 631 nM. Besides, the IC50 in the data set on Trypanosoma brucei [1] (read-out: pIC50 (converted)) is 3980 nM. Also, in data set [2], the half-maximal cytotoxic concentration (CC50) at 72 h was 3980 nM.
As to `COc1ccc(C2=NN(C(C)C)C(=O)[C@@H]3CC=CC[C@H]23)cc1-c1ccc(C(N)=O)s1` (relative stereo), the affinity in data set [3] corresponds to a Ki of 10000 nM.
With `CCCCNC(=O)C#Cc1cc(C2=NN(C3CCCCCC3)C(=O)[C@@H]3CC=CC[C@H]23)ccc1OC` (relative stereo), the Activity entry in data set [4] is given as “Non-Toxic”. The values for the Ki in data set [3] and in data set [5] were 398 nM and 631 nM, respectively. For the same compound, the IC50 was 600 nM in the data set with Trypanosoma brucei [1] (read-out: IC50) and 631 nM with Trypanosoma brucei [1] (read-out: pIC50 (converted)). For the same compound, the CC50 at 72 h in data set [2] was greater than 63100 nM.
On to `COCCNC(=O)C#Cc1cc(C2=NN(C3CCCCCC3)C(=O)[C@@H]3CC=CC[C@H]23)ccc1OC` (relative stereo), for which the Ki was 794 nM in data set [3] and 1580 nM in data set [5]. In the data set with Trypanosoma brucei [1] (read-out: pIC50 (converted)), the IC50 is greater than 63100 nM. Also, the CC50 at 72 h in data set [2] is greater than 63100 nM.
Turning to `COCCNC(=O)c1ccc(-c2cc(C3=NN(C(C)C)C(=O)[C@@H]4CC=CC[C@H]34)ccc2OC)s1` (relative stereo), in data set [3], the Ki was greater than 10000 nM.
As for `CCCCNC(=O)C1CN(c2cc(C3=NN(C(C)C)C(=O)[C@@H]4CC=CC[C@H]34)ccc2OC)C1` (relative stereo), in data set [3], the Ki was greater than 10000 nM.
Same read-out and setting: the figure for `COc1ccc(C2=NN(C(C)C)C(=O)[C@@H]3CC=CC[C@H]23)cc1-c1ccc(C(=O)NCC(N)=O)s1` (relative stereo) is greater than 10000 nM.
Consider `COc1cc(-c2cc(C3=NN(C4CCCCCC4)C(=O)[C@@H]4CC=CC[C@H]34)ccc2OC)ccc1C(=O)NCC(N)=O` (relative stereo), for which the Ki in data set [3] is 6310 nM.
The same measure, in the same setting: under `COc1ccc(C2=NN(C(C)C)C(=O)[C@@H]3CC=CC[C@H]23)cc1N1CC(C(=O)NCC(N)=O)C1` (relative stereo) stands greater than 10000 nM; under `COc1ccc(C2=NN(C3CCCCCC3)C(=O)[C@@H]3CC=CC[C@H]23)cc1-c1ccc2c(c1)CN(CC(N)=O)C2=O` (relative stereo), 1260 nM.
The same measure, in the same setting: under `COc1ccc(C2=NN(C3CCCCCC3)C(=O)[C@@H]3CC=CC[C@H]23)cc1-c1ccc(C(=O)NCC(N)=O)cc1F` (relative stereo) stands 2000 nM; under `COc1cc(C(=O)NCC(N)=O)ccc1-c1cc(C2=NN(C3CCCCCC3)C(=O)[C@@H]3CC=CC[C@H]23)ccc1OC` (relative stereo), 7940 nM; under `COc1ccc(C2=NN(C(C)C)C(=O)[C@@H]3CC=CC[C@H]23)cc1N1CC(C(=O)NCc2ccco2)C1` (relative stereo), greater than 10000 nM.
The same measure, in the same setting: under `COc1ccc(C2=NN(C3CCCCCC3)C(=O)[C@@H]3CC=CC[C@H]23)cc1-c1ccc(C(=O)NCC(N)=O)c(C)c1` (relative stereo) stands 2000 nM.

The values are drawn from ChEMBL document CHEMBL4346747, “Alkynamide phthalazinones as a new class of TbrPDEB1 inhibitors” (Bioorg Med Chem, 2019).
